PMC5709104 (Haematologica, 2017)
Entries after “also recorded” stand apart in the source; their conditions may differ.

Experiments:
MOLM13 cells [1] = assay: Viable cell number and apoptosis by flow cytometry; type: cell-based, human
Outline: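 Viable cell number and apoptosis in MOLM13 cells measured by flow cytometry. Single-agent runs used vehicle (0.1% DMSO) or varying doses of test compound for 48 h or 72 h. Combination runs used vehicle (0.2% DMSO), 1 μM cytarabine, test compound (10 or 50 nM) or both, for 48 h. Student's t-test against cytarabine-treated cells.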

resistant cells = conditions: cited from earlier work
AXL [2] = conditions: cited from earlier work
[3] = tested on: refractory or relapse AML; conditions: single agent; cited from earlier work
MOLM13 cells [4] = assay: Reverse phase protein analysis; type: cell-based, human; conditions: RPPA, 10 nM, 50 nM or 100 nM, 24 hours, at least 2-fold
OCI-AML3 = assay: Reverse phase protein analysis; type: cell-based; conditions: RPPA, 24 hours, FLT3 WT OCI-AML3
[5] = tested on: MOLM13 control shRNA (GFP) cells; assay: Viability and apoptosis by flow cytometry, control shRNA cells; type: cell-based, human; conditions: 10 nM, 48 hours
Outline: (§1)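 MOLM13 cells carrying control shRNA (GFP target) or p53 shRNA incubated 48 h with varying doses of test compound. Viability and apoptosis measured by flow cytometry. p53 knockdown checked by immunoblot densitometry against tubulin. Student's t-test against GFP control.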

RB phosphorylation = assay: Immunoblot analysis; type: cell-based; conditions: even at the lowest dose, 24 hours, MOLM13 and MV4;11
Outline: (§2)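 MOLM13 and MV4;11 cells incubated 24 h with vehicle or varying doses of test compound, then lysed. Total protein separated by SDS-PAGE and immunoblotted, with infrared imaging detection. Densitometry ratios taken to tubulin loading control, or to the total protein for phospho-proteins.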

MV4;11 cells [6] = assay: DNA synthesis and cell cycle assay; type: cell-based; conditions: 24 hours
Outline: (§3)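 MOLM13 and MV4;11 cells exposed to vehicle or varying doses of test compound for 24 h. Cell cycle status assessed by FX Cycle Violet DNA staining and DNA synthesis by EdU incorporation (Click-It EdU kit), both read by flow cytometry. Student's t-test against vehicle-treated cells.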

[7] = tested on: MOLM13, MV4:11, OCI-AML3, and HL60 cells; assay: Trypan blue staining of cells collected for RPPA; type: cell-based; conditions: all other cases (vehicle or ONO-7475, 24 hours; MOLM13, MV4:11, OCI-AML3, HL60)
CDK1 mRNA = assay: qRT-PCR gene expression analysis; type: cell-based; conditions: 10 nM, 24 hours, MOLM13 and MV4;11
Outline: (§4)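 MOLM13 and MV4;11 cells incubated 24 h with vehicle or varying doses of test compound. Total RNA extracted and reverse transcribed. PLK-1, CDK1 and CCNB1 transcripts quantified by TaqMan qRT-PCR and normalized to B2M.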

Cyclin B1 = assay: Immunoblot analysis; type: cell-based; conditions: 10 nM, 24 hours, MOLM13 and MV4;11
Outline: as §2

HL60 = assay: Reverse phase protein analysis; type: cell-based; conditions: RPPA, 24 hours, FLT3 WT HL60
MER = MER (Homo sapiens, UniProt Q12866); assay: Cell-based tyrosine kinase inhibition assay; conditions: recombinant kinase expressing Ba/F3 cells, 48 hr
MOLM13 p53 shRNA cells = assay: Viability and apoptosis by flow cytometry, p53 knockdown cells; type: cell-based, human; conditions: 10 nM, 48 hours
Outline: as §1

phosphorylation of S6 = assay: Immunoblot analysis; type: cell-based; conditions: 24 hours, MOLM13
Outline: as §2

CDK1 = assay: Immunoblot analysis; type: cell-based; conditions: 10 nM, 24 hours, MOLM13 and MV4;11
Outline: as §2

AXL [8] = assay: Immunoblot analysis; type: cell-based; conditions: even at the lowest dose, 24 hours, MOLM13 and MV4;11
Outline: as §2

OCI-AML3 cells = assay: Viable cell number and apoptosis by flow cytometry; type: cell-based; conditions: varying doses, 48 hours, OCI-AML3 (FLT3 WT)
Outline: (§5)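 MV4;11 and OCI-AML3 cells incubated 48 h with vehicle (0.1% DMSO) or varying doses of test compound. Viable cell number and apoptosis measured by flow cytometry.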

PLK1 = assay: Immunoblot analysis; type: cell-based; conditions: 50 nM or 100 nM, 24 hours, MOLM13 and MV4;11
Outline: as §2

MOLM13 luc/gfp cells = assay: Human AML murine xenograft model; type: in vivo, NSG mice
Outline: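 MOLM13 cells lentivirally transduced with firefly luciferase/copGFP, injected into NSG mice. Control feed for one week, then control feed or feed containing 0.004% (~6 mg/kg daily; N=5 per group) or 0.013% (~20 mg/kg daily; N=9 control, N=10 treated) test compound. Leukemic burden by weekly IVIS imaging. Sternum (BM) and liver from moribund mice examined by H&E.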

MOLM13 cells [9] = assay: DNA synthesis and cell cycle assay; type: cell-based, human; conditions: 24 hours
Outline: as §3

MCL-1 = assay: Immunoblot analysis; type: cell-based; conditions: 24 hours
Outline: as §2

PLK-1 mRNA = assay: qRT-PCR gene expression analysis; type: cell-based; conditions: 24 hours; for reduction of PLK-1 mRNA relative to B2M: MOLM13
Outline: as §4

AXL mRNA = assay: qRT-PCR gene expression analysis; type: cell-based; conditions: 24 hours
MV4;11 cells [10] = assay: Viable cell number and apoptosis by flow cytometry; type: cell-based; conditions: 10 nM, 48 hours
Outline: as §5

p38 phosphorylation = assay: Immunoblot analysis; type: cell-based; conditions: 24 hours, MOLM13; due to reduction of total p38
Outline: as §2

CCNB1 mRNA = assay: qRT-PCR gene expression analysis; type: cell-based; conditions: 10 nM, 24 hours, MOLM13 and MV4;11
Outline: as §4

FLT3 phosphorylation = assay: Immunoblot analysis; type: cell-based; conditions: 10 nM
Outline: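 MOLM13 and MV4;11 cells exposed to vehicle or test compound, lysed, total protein resolved by SDS-PAGE, immunoblotted for FLT3 phosphorylation, with infrared imaging detection. Tubulin as loading control.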

FLT3 = FLT3 (Homo sapiens, UniProt P36888); assay: Cell-based tyrosine kinase inhibition assay; conditions: recombinant kinase expressing Ba/F3 cells, 48 hr
ERK phosphorylation = assay: Immunoblot analysis; type: cell-based; conditions: 10 nM, 24 hours, MOLM13
Outline: as §2

[11] = tested on: MOLM13 cells in co-culture with MSC; assay: In vitro co-culture system with MSC, viability by flow cytometry; type: cell-based, human; conditions: 50 nM, 72 hours
Outline: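 MOLM13 cells grown in monoculture or co-cultured with bone marrow-derived mesenchymal stromal cells (patient-derived, IRB-approved). Treated 72 h with vehicle or test compound. Viable cells measured by flow cytometry.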

HL60 cells = assay: Viable cell number and apoptosis by flow cytometry; type: cell-based; conditions: FLT3 WT HL60, data not shown

FLT3, sequence (P36888 27-993): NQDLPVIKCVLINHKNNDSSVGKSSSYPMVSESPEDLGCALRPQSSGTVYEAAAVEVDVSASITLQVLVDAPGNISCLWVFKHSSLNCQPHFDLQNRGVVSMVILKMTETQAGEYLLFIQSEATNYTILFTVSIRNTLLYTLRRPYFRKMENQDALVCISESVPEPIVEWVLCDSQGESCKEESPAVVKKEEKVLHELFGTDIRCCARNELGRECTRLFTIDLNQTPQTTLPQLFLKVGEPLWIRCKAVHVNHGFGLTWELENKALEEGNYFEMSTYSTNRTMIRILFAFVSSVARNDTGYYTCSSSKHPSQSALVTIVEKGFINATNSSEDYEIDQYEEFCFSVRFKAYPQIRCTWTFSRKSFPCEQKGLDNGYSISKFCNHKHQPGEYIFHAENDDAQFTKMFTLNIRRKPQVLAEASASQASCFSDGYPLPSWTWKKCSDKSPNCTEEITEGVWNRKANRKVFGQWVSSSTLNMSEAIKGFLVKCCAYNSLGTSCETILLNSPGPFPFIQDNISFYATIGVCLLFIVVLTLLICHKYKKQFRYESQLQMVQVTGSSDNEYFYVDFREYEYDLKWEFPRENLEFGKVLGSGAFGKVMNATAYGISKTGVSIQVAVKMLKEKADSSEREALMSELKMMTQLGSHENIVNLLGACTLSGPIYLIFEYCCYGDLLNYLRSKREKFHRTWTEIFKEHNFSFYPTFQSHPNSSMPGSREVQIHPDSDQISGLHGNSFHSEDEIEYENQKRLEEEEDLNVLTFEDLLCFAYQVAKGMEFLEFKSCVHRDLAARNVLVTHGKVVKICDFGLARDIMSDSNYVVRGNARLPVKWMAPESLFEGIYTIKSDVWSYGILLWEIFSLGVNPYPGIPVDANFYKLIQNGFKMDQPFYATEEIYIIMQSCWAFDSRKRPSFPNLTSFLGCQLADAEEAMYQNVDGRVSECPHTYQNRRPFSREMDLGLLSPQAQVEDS
MER, sequence (Q12866 21-999): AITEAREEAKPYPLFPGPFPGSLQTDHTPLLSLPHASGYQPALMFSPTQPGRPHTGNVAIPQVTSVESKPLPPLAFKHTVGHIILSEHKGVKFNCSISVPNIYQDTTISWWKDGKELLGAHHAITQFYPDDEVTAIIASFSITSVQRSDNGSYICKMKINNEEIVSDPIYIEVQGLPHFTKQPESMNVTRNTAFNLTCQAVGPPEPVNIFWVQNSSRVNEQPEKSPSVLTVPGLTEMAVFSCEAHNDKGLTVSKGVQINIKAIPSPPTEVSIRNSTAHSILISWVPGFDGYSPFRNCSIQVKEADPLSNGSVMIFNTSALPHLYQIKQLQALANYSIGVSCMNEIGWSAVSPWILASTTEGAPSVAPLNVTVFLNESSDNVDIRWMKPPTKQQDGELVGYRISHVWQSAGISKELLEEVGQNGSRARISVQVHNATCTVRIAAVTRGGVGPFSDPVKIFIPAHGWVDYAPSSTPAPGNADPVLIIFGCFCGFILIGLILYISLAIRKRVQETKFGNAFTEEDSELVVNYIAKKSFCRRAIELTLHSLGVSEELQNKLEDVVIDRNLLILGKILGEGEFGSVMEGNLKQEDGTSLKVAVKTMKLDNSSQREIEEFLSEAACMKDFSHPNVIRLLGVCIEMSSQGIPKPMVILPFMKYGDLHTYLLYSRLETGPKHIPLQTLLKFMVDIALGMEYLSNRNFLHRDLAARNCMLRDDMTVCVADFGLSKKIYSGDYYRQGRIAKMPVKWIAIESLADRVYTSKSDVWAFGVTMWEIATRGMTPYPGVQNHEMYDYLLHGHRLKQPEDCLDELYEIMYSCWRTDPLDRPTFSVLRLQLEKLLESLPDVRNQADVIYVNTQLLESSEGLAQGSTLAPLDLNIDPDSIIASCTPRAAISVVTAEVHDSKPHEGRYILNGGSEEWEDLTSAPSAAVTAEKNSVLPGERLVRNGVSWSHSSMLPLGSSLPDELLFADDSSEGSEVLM

Nc1ccn([C@@H]2O[C@H](CO)[C@@H](O)[C@@H]2O)c(=O)n1 [AraC, Cytarabine, reference compound]
viable cell numbers and apoptosis, single agent (MOLM13 cells [1]; 1 μM AraC alone, 48 hours, MOLM13): effective

Nc1nc(Nc2ccc3c(c2)CC[C@@H](N2CCCC2)CC3)nn1-c1cc2c(nn1)-c1ccccc1CCC2 [BGB324]
sensitisation to a combination of decitabine and vorinostat (resistant cells): could sensitize resistant cells

CCc1nc(C(N)=O)c(Nc2ccc(N3CCC(N4CCN(C)CC4)CC3)c(OC)c2)nc1NC1CCOCC1 [Gilteritinib, gilteritinib]
IC50 (AXL [2]): 0.7 nM | patients achieving some response [3]: 40% | patients exhibiting inhibition of FLT3 phosphorylation [3]: 90% | tolerability [3]: well tolerated

COc1cc2nccc(Oc3ccc(NC(=O)c4cc5c(n(-c6ccccc6)c4=O)CCCC5=O)nc3)c2cc1OC [ONO-7475]
Proteins increased in MOLM13 cells by ONO-7475 (MOLM13 cells [4]): H2AX (phospho; pS140) | change (i.e., 2-fold) in the level of protein (OCI-AML3): no significant change | apoptosis [5]: without inducing apoptosis | reduction of viability [5]: ~ 55% | RB phosphorylation (RB phosphorylation): blocked RB phosphorylation | suppression of DNA synthesis (MV4;11 cells [6]; 5 nM): > 2 fold | cell cycle status (MV4;11 cells [6]): potently induced G0/G1 arrest | viable cells (Trypan blue) [7]: > 95% | reduction of CDK1 mRNA relative to B2M (CDK1 mRNA): at least 60% | apoptosis (MOLM13 cells [1]; 10 nM, 48 hours, MOLM13): induced apoptosis | reduction of cell viability (MOLM13 cells [1]; 10 nM, 48 hours, MOLM13): > 50% | cells becoming apoptotic (MOLM13 cells [1]; 10 nM, 72 hours, MOLM13): > 70% | viable cells (MOLM13 cells [1]; 10 nM, 72 hours, MOLM13 monoculture): nearly eliminated all viable MOLM13 cells | viable cell numbers and apoptosis, single agent (MOLM13 cells [1]; ONO-7475 alone (10nM or 50 nM), 48 hours, MOLM13): effective | Cyclin B1 protein (Cyclin B1): potently suppressed | change (i.e., 2-fold) in the level of protein (HL60): no significant change | IC50 (MER): 1 nM | apoptosis (MOLM13 p53 shRNA cells): ~ 20% | reduction of viability (MOLM13 p53 shRNA cells): > 70% | phosphorylation of S6 (phosphorylation of S6): inhibited the phosphorylation of S6 | CDK1 protein (CDK1): potently suppressed | AXL protein (AXL [8]): induced AXL | apoptosis (OCI-AML3 cells): did not induce apoptosis | viable cell number (OCI-AML3 cells): slightly reduced | PLK1 protein (PLK1): Little, if any, PLK1 was detected | mice with reduced leukemic burden compared to control (IVIS imaging) (MOLM13 luc/gfp cells; 0.004% ONO-7475 feed, Day 14): three out of five | leukemia infiltration in the liver (H&E) (MOLM13 luc/gfp cells; 0.013% ONO-7475 feed): little, if any, AML cells in the liver; also recorded: minimal presence of MOLM13 cells in the liver | suppression of DNA synthesis (MOLM13 cells [9]; 5 nM): > 2 fold | cell cycle status (MOLM13 cells [9]): potently induced G0/G1 arrest | suppression of MCL-1 (MCL-1; 10 nM, MOLM13): > 80% | reduction of MCL-1 (MCL-1; 100 nM, MV4;11): 50% | suppression of PLK-1 mRNA compared with MOLM13 (PLK-1 mRNA; 10 nM and 50 nM, MV4;11): more potently suppressed | reduction of PLK-1 mRNA relative to B2M (PLK-1 mRNA; 10 nM): ~ 60% | reduction of PLK-1 mRNA relative to B2M (PLK-1 mRNA; 50 nM): ~ 80% | increase of AXL mRNA relative to B2M (AXL mRNA; 10 nM, MOLM13 and MV4;11): ~ 3.5 fold | increase of AXL mRNA relative to B2M (AXL mRNA; 50 nM, MOLM13): > 6 fold | increase of AXL mRNA relative to B2M (AXL mRNA; 50 nM, MV4;11): > 8 fold | apoptosis (MV4;11 cells [10]): induced apoptosis | reduction of cell viability (MV4;11 cells [10]): > 50% | p38 phosphorylation (p38 phosphorylation): p38 phosphorylation was reduced | reduction of CCNB1 mRNA relative to B2M (CCNB1 mRNA): at least 60% | p-FLT3 (FLT3 phosphorylation; MOLM13): greatly reduced | p-FLT3 (FLT3 phosphorylation; MV4;11): nearly eliminated | IC50 (FLT3): 147 nM | reduction of ERK phosphorylation (ERK phosphorylation): ~ 50% | protection of AML cells by MSC from the inhibitor [11]: abrogated most of this effect | sensitivity to drug (HL60 cells): resistant
